Source: PubChem (several laboratories)
MDM2 E3 inh: blocks human Mdm2 ubiquitin ligase activity | cell-based MDM2 ubiquitination luciferase reporter, 2 h; 0 = plate control, 100 = twice control, blank-subtracted | signal enhancement, % at 5 µM | hit rate 0.11% among 210,000 | AID 1230 | Q00987;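 active means signal enhancement of 30% or more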;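 further: luminescence tracks abundance of the self-degrading MDM2-luciferase fusion protein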
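Assay system: mammalian cells stably expressing self-ubiquitinating, self-degrading MDM2 E3–luciferase fusion. Quantity: 2000 cells in each well. Medium: DMEM culture medium. Compound dosing: single-point 5 µM. Timing: cell settling 4 h, compound treatment 2 h, both 37 °C. Technique: luciferase luminescence. Read-out basis: percent signal gain over controls, blank-subtracted. Benchmarks: plate controls and plate blanks.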
Dynein cargo inh: blocks dynein driven cargo transport along microtubules | z-score, hits read low | 3617.4 mouse cells, GR-EGFP nuclear translocation imaging; test concentration mostly 20 µM; stimulated with dexamethasone, 1 µM; stronger effect = lower value | hit rate 0.47% among 220,000;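 active means plate z-score of nuclear minus cytoplasmic receptor signal below a set negative limit, without overly bright fluorescence or cell loss, cut at about -3.5 in these data, passing the limit was not always enough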;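 further: z-score of nuclear minus cytoplasmic ring GR-EGFP intensity difference per well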
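medium = tetracycline-free induction medium containing charcoal-stripped FBS | also added = 1.0 µM final dexamethasone stimulus | schedule = 48 h induction, 1 h compound, 30 min dex at 37 °C | technique = fixed, Hoechst-stained cells imaged at 10x for EGFP | measure = GR-EGFP nuclear translocation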
Hck Nef HTS: inhibitors of human Hck kinase activated by Nef. hit rate 0.68% among 220,000. Recombinant Hck-YEEI plus Nef, Z-Lyte FRET kinase assay. AID 463187. inhibition, % at 20 µM;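 active means Hck-Nef kinase inhibition above about 50%, limit read from the data; inactive means inhibition below that limit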;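 further: 0% = DMSO with Hck plus Nef and 100% = Hck alone without Nef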
Target sequence (P08631 whole entry, looked up): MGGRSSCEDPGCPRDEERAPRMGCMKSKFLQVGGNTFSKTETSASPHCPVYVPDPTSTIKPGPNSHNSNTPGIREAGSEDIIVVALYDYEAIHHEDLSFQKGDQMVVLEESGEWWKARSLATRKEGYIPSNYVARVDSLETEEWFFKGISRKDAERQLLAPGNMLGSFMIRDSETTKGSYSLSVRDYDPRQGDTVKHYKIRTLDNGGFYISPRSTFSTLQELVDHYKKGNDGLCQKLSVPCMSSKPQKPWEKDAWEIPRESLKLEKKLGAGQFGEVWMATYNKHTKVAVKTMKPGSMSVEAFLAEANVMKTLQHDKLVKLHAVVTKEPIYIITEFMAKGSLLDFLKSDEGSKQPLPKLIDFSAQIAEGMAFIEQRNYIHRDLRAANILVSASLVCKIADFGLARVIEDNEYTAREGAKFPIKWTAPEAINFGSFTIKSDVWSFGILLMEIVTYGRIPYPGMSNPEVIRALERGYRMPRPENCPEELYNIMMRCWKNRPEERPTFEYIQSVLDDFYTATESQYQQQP
Autophagy HCS: modulators of autophagy; calls only at 10 µM (by protocol); AID 463193; hit rate 0.98% among 190,000; MEF GFP-LC3 puncta imaging; test concentration mostly 10 µM;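 active means percentage of spot-positive cells more than 3 SD above its plate mean, without a fluorescence outlier flag or 80% toxicity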;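 further: spot-positive cell cutoff set from DMSO-treated cells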
TNF necrop inh: TNF-alpha cell death inhibition in Jurkat FADD-/- cells | Jurkat FADD-/- TNF necroptosis rescue, ATP luminescence, 24 h; 0 = TNF only, 100 = no-TNF cells | activation (protection from cell death), % at 10 µM | hit rate 0.068% among 220,000 | AID 463075;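 active means activation, meaning protection from cell death, of at least 50% relative to plate controls; inactive means activation below 50%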;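 further: necroptosis triggered by 40 ng/mL TNF-alpha added together with compound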
zVAD death inh: L929 zVAD cell death inhibition. AID 1377. viability rescue, % at 10 µM. hit rate 0.38% among 220,000. L929 zVAD necroptosis rescue, ATP luminescence, 24 h; with zVAD 60 µM;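 active means activation, scaled between plate controls, above about 75%, limit read from the data; inactive means activation under that limit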;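 further: 0% = zVAD with DMSO and 100% = DMSO alone without zVAD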
* marks the source's active call; other numbers are inactive results; i = inactive; · = no result shown; + = active, no number. Sampled rows, rich in hits. Any-hit rate of the full collection: about 2.4%.

SMILES	MDM2 E3 inh	Dynein cargo inh	Hck Nef HTS	Autophagy HCS	TNF necrop inh	zVAD death inh
COc1ccc(-n2c(C)nc3sc4c(c3c2=O)CCC4)cc1	3	-0.32	36	i	93*	23
Cc1sc(NC(=O)CCCC(=O)O)c(C(N)=O)c1-c1ccccc1	·	0.079	102*	i	0	1
O=[N+]([O-])c1ccc(Nc2cccc(F)c2)nc1	-9	0.12	22	i	70*	3
CC1CCN(CCCNC(=O)c2ccc(CSCc3cccc(Cl)c3)o2)CC1	-8	-0.25	1	+	-4	0
C=CCNC(=S)Nc1sc2c(c1C(=O)OCC)CCN(C(=O)OCC)C2	-11	1.2	-21	i	-1	-1
CCCCNc1ccc(C(=O)O)cc1	-7	-0.62	16	·	0	0
CCOc1ccc2c(c1)C(c1ccc(C)o1)=NNC(c1ccncc1)=N2	3	1.7	-1	+	0	0
O=C(O)c1csc(N/N=C/c2ccc(Br)cc2)n1	-11	0.51	30	+	1	1
COc1ccc(-n2c(SCC(=O)Nc3sc4c(c3C#N)CCCC4)nnc2-c2ccccc2OC)cc1	12	1.3	6	i	1	1
N#Cc1c(C(F)(F)F)cc(-c2ccccc2)nc1SCC(=O)Nc1sc2c(c1C#N)CCC2	-6	-0.18	1	+	-4	0
CC(=O)C1=C(C)NC(SCC(=O)c2ccc(Cl)cc2)=C(C#N)C1c1ccco1 (configuration not stated)	-18	0.83	3	+	1	2
Cc1ccc(Oc2nc3ccccc3n3c(C)nnc23)c(C)c1	-2	-1.9	1	i	-5	0
COc1ccc2sc(NC(C)=O)nc2c1	-12	-0.75	-2	i	0	57
O=C(O)CNC(=O)/C(=C\c1cccc([N+](=O)[O-])c1)NC(=O)c1ccco1	·	0.33	19	·	1	1
COc1ccc(CNC(=O)c2ccc(=O)oc2)cc1OC	-9	-0.38	57*	i	-1	1
Cc1ccc(NC(=O)C2CCN(S(=O)(=O)c3c(C)noc3/C=C/c3ccco3)CC2)nc1	-7	-0.39	2	i	7	0
N=c1oc2cc(O)ccc2cc1C(=O)Nc1nc2ccccc2s1	-7	-0.96	81*	i	0	1
CC1=C(C(=O)OC(C)C)[C@@H](c2ccc(C)o2)NC(=O)N1	-7	0.72	-3	i	-2	·
CC(=O)Nc1cccc(CP(=O)(c2ccccc2)c2ccccc2)c1	-16	-0.97	12	·	-1	0
CCC(=O)n1nc(-c2cccnc2)nc1NCc1ccc(OC)cc1	-10	0.76	1	i	0	1
CN(C)S(=O)(=O)c1ccc(Cl)c(NC(=O)COC(=O)/C=C/c2ccco2)c1	6	-0.55	13	i	1	0
CC(=O)N=c1c(C#N)cc2c(=O)n3ccccc3nc2n1Cc1ccccc1	-6	-0.21	19	i	1	0
CNC(=O)c1nc(C)c(C2(C)CC(c3cccc([N+](=O)[O-])c3)=NO2)s1 (configuration not stated)	26	-0.15	26	·	1	0
COc1ccc(-c2c(C#N)c(N)nc3sc(C(=O)c4ccc(C)cc4)c(N)c23)cc1	-10	-1.2	2	+	3	1
Cc1c(C)n(CC(O)CN2CCCCC2)c2ccccc12 (configuration not stated)	-17	-0.52	1	i	1	0
COc1cc2c(cc1OC)CN(C(=O)c1ccco1)CC2	35*	1.8	11	i	0	0
